# Screening results from PubChem BioAssay.
# Compounds with a hit are over-represented: about 2.6% of the library has one in this group of screens.
# PolyA inh: polyadenylation inhibitors in yeast reporter cells, primary screen, luminescence, S. cerevisiae; hit rate 0.02% among 300,000; AID 1875, 2009; S. cerevisiae SKY197-pL101 polyadenylation reporter, beta-gal luminescence; efflux-impaired pdr1/pdr3 knockout yeast; score 100 = 6 SD above DMSO; activity score, % at 12 µM;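 active = lowest replicate activity score at least 50, where 100 means six control SD above control mean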;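 also: yeast exposed to compound for 9 h at 30 °C; higher score means more reporter readthrough which indicates perturbed polyadenylation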
# AHR activator: AHR activators, primary screen, cell-based, luminescence, luciferase reporter, human. Aryl hydrocarbon receptor (Homo sapiens), P35869. AHR-responsive luciferase reporter cells. activation, % at 5 µM. hit rate 2.5% among 320,000. AID 2796, 2010; in the data active = activation above about 47%;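 also: 0% = vehicle wells and 100% = reference agonist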
# procasp3 activ: activators of human procaspase-3 D3A mutant, primary screen, biochemical, absorbance, PC-3 D3A mutant, single concentration. Caspase-3 (Homo sapiens), P42574. recombinant procaspase-3 D3A, Ac-DEVD-pNA absorbance 405 nm. activation, % at 8.5 µM. hit rate 0.11% among 330,000;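 active = activation above the mean of all tested compounds plus 3 SD, cut at about 21% in these data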;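 also: 0% = DMSO alone and 100% = DMSO wells spiked with extra 5 µM PC-3 D3A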
#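 Compound: 8.5 µM single point, 0.8% DMSO / Material: Autoprocessing-dead procaspase-3 D3A mutant enzyme / Timing: 1 h preincubation plus 2 h reaction at 25 °C / Medium: Zinc-free HEPES/NaCl buffer with 0.01% Triton X-100 at pH 7.4 / Technique: 405 nm absorbance of p-nitroaniline, reads at 0 and 120 min / Repeats: one well per compound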
# proCasp7 act: procaspase-7 activators, primary screen, counter-screen for procaspase-3 activator project, biochemical, absorbance, HTS, human; AID 463210, 2010; activation, % at 8.5 µM; Caspase-7 (Homo sapiens), P55210; hit rate 0.093% among 330,000; recombinant procaspase-7, Ac-DEVD-pNA absorbance 405 nm; D23A/D198A/D206A triple mutant, cannot self-cleave; scale: DMSO 0, 5 µM enzyme 100;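 active = percent activation above the screen-wide mean plus 3 SD, cut at about 25% in these data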
#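 Replicates: singlicate. Assay system: Procaspase-7 triple mutant (PC-7 D3A). Signal: 405 nm absorbance of p-nitroaniline. Times: 1 h preincubation, 2 h reaction. Buffer or medium: Zinc-free HEPES pH 7.4 with 300 mM NaCl, 0.01% Triton X-100. Also added: DEVD-pNA substrate. Benchmarks: DMSO wells as 0%, DMSO with 5 µM added PC-7 as 100%.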
# AHR act cf: AHR activators, confirmation, cell-based, luminescence, luciferase reporter, human. activation, % at 9 µM. hit rate 87% among 2,300. shares compounds with AHR activator. AID 2845, 2010. human cells, AHR-responsive luciferase reporter; in the data active = activation above about 49%;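 also: HepG2 hepatoma cells carrying a DRE-driven firefly luciferase reporter; 0% = vehicle wells and 100% = reference agonist wells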
# PXR act counter: human PXR activators, counter-screen for AHR activator project, cell-based, luciferase luminescence; shares compounds with AHR activator; cell-based PXR reporter; hit rate 88% among 2,300; activation, % at 11.6 µM; in the data active = activation above about 11%;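 also: human hepatoma DPX-2 cells expressing full-length human PXR; 0% = DMSO and 100% = reference agonist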
# Target sequence (O75469 whole entry, looked up): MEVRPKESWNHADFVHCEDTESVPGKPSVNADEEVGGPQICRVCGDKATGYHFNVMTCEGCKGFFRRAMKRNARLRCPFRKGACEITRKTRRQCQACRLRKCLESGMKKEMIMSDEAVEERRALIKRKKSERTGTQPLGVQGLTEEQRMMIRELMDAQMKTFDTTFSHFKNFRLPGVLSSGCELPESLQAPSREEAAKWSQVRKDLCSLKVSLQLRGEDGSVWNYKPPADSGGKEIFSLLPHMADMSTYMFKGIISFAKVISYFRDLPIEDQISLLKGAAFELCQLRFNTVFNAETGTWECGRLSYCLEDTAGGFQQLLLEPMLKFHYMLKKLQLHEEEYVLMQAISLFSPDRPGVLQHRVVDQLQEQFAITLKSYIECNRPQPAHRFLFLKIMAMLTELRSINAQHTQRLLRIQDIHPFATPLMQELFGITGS
# Starred values were filed as active, the others as inactive; / = no result given.
SMILES,PolyA inh,AHR activator,procasp3 activ,proCasp7 act,AHR act cf,PXR act counter
C(=N\Nc1nc2ccccc2s1)/c1ccco1,-19,103*,-1,-5,105*,30*
Clc1cccc2sc(N3CCN(c4ccccc4)CC3)nc12,0,122*,4,2,112*,17*
O=C(c1ccc(Cn2c(=S)[nH]c3ccc(Br)cc3c2=O)cc1)N1CCN(C2CCCCC2)CC1,-11,-1,-2,6,/,/
O=C(Nc1cc(Cl)ccc1-n1cncn1)c1ccco1,3,32,6,-2,/,/
Cc1nn(-c2ccc(C(=O)NCC(c3ccco3)N3CCCC3)cc2)c(C)c1Cl (stereo not given),/,-2,5,12,/,/
O=C(NC1=C(Nc2ccc(F)cc2)C(=O)c2ccccc2C1=O)c1ccc(Cl)cc1,-23,88*,-4,-9,90*,72*
Cn1c(=O)c2nc(-c3ccccc3)oc2c2ccccc21,-30,104*,3,2,120*,22*
COCC(=O)N/N=C/c1ccc(Sc2nc3ccccc3s2)o1,8,86*,-3,-5,81*,22*
CN1CCc2c(sc(/N=C/c3ccco3)c2C(N)=O)C1,1,15,-8,-9,/,/
O=C(NNC(=O)c1sccc1-n1cccc1)c1ccc(F)cc1,6,112*,1,1,46,6
CC1(C)CC(=O)C2=C(C1)c1c(ccc3ccccc13)NC2c1ccc(C(=O)O)cc1 (stereo not given),-9,9,-7,-2,/,/
COc1ccccc1NC(=O)Cn1nnc(C(=O)Nc2ccccc2)c1N,3,11,0,-1,/,/
COc1ccc(OC)c(NC2=NC3(CCCC3)N=C(N)N2)c1,-10,84*,0,-3,61*,11*
CCNC(=S)N/N=C/c1ccc(-c2ccccc2)o1,-1,24,1,-3,/,/
CCCc1nnc(NC(=O)c2cccc(OC)c2)s1,-12,5,-6,-10,/,/
Cc1ccc(NC(=O)c2oc3ccccc3c2C)nc1,1,139*,-1,1,141*,14*
COc1ccc(Nc2nc(-c3sc(NC(C)=O)nc3C)cs2)cc1,15,7,-6,-8,/,/
Cc1ccc(-c2ccc(/C=N/NC(N)=S)o2)cc1,-13,100*,-15,-19,90*,13*
O=C(Cc1nnc(NC(=O)c2ccccc2)s1)N/N=C/c1cccc(O)c1,-6,9,-1,-8,/,/
CCN(CC(=O)NCc1ccc(Cl)cc1)C(=O)c1ccc(S(=O)(=O)NCc2ccco2)cc1,7,-4,-4,-2,/,/
COc1ccc(Nc2ncnc3c2oc2ccccc23)cc1,-15,8,-7,0,/,/
O=C(Nc1ccc(Cl)cn1)c1ccccc1F,-2,148*,-6,3,77*,21*
O=C(NC1CC1)C1=C[C@H](c2ccc(C(F)(F)F)cc2)C[C@H](OCCCCO)O1,-6,100*,0,7,46,14*
N#CC1=C(N)Nc2nc3ccccc3n2C1c1ccc(F)cc1 (stereo not given),3,94*,0,8,80*,62*
O=C(c1cc(=O)[nH]c2ccccc12)N(Cc1nnc(-c2ccccc2Cl)o1)C1CC1,-7,8,-12,4,/,/
SMILES,PolyA inh,AHR activator,procasp3 activ,proCasp7 act,AHR act cf,PXR act counter
CCOc1ccnc2c1c(=O)n(Cc1cc(OC)cc(OC)c1)c(=O)n2C,7,17,-4,7,/,/
Cn1/c(=N/NC(=O)c2cccc(OC(F)F)c2)sc2ccccc21,7,118*,-3,-4,110*,119*
Cc1cc(C)c2oc(=O)cc(CN3CCC(C)CC3)c2c1,-18,1,-3,13,/,/
O=C(Nc1ccc(O)c(-c2nc3ccccc3s2)c1)c1cc(=O)c2ccccc2o1,15,2,-3,2,/,/
COc1cc(/C=N/Nc2snc(SC)c2C#N)cc(OC)c1OC,12,2,2,10,/,/
COc1ccc(Cl)cc1Nc1nc(-c2sc(NC(=O)CC(C)C)nc2C)cs1,2,38,-2,-3,/,/
O=C(/C=C/c1ccc([N+](=O)[O-])cc1)NCc1cccnc1,1,28,4,-2,/,/
COc1ccc(N(C)S(=O)(=O)c2cccc(C(=O)OCC(=O)N3CC(C)CC(C)C3)c2)cc1 (stereo not given),/,-1,-1,7,/,/
CSc1nnc(SCC(=O)Nc2ccc3[nH]c(=O)[nH]c3c2)s1,/,-1,5,-3,/,/
CCOC(=O)N1CCN(CC(O)COc2ccccc2[N+](=O)[O-])CC1 (stereo not given),28,3,5,7,/,/
CC(C)SCC(=O)Nc1ncc2c(n1)-c1ccccc1CC2,29,5,-4,-1,/,/
CCOc1ncccc1C(=O)Nc1ccc(Cl)cc1,-8,117*,13,1,122*,19*
O=C(Nc1cccc([N+](=O)[O-])c1)c1ccccc1,-9,10,-1,-9,/,/
COc1c(F)cccc1C1=CC(=O)C[C@H](c2ccc3c(c2)OCO3)C1,/,101*,-5,-2,76*,66*
COc1cccc(-n2c(N)c(-c3nc4ccccc4[nH]3)sc2=S)c1,-5,89*,-5,-10,130*,97*
COc1ccc(C(=O)N=C2SC3CS(=O)(=O)CC3N2Cc2ccc(F)cc2)cc1 (stereo not given),-1,0,1,8,/,/
CNc1sc(C(=O)c2cccs2)c(N)c1-c1nc2ccccc2s1,-7,89*,-5,-13,119*,82*
Cc1ccc(C2NC(=O)c3ccccc3N2)s1 (stereo not given),5,100*,0,-7,91*,19*
O=[N+]([O-])c1cc(-c2nc(-c3ccncc3)no2)ccc1Cl,-72,6,3,0,/,/
COc1cc(/C=N\Nc2nc3ccccc3o2)cc(OC)c1OC,-7,12,9,3,/,/
O=C(NC1CCCC1)c1c(O)nc2sccn2c1=O,20,85*,-10,-1,114*,10
O=C(CSc1ncn[nH]1)N1N=C2/C(=C/c3ccccc3)CCCC2C1c1ccccc1 (stereo not given),10,98*,6,-15,88*,74*
